Experimental findings from ChEMBL document CHEMBL4376891, “Benzenesulfonamide Derivatives as Calcium/Calmodulin-Dependent Protein Kinase Inhibitors and Antiviral Agents against Dengue and Zika Virus Infections” (J Med Chem, 2020) are described below.

Active and inactive are the calls of the source. No cut-off for these calls is given here.

Series [1] can be described thus: Cytotoxicity against human BE(2)-C cells assessed as cell proliferation at 6.25 uM incubated overnight by XTT assay relative to control. To be noted: read-out: Activity. Type of series: cell-based.
Series [2] concerns dengue virus type 2. Briefly: Antiviral activity against eGFP-fused Dengue virus 2 infected in human BE(2)-C cells assessed as viral infection level by measuring intensity of eGFP emission from infected cells at 1.56 uM incubated for 24 hrs relative to control. Type of series: functional. A digest of the protocol: (§1)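 BE(2)C cells, in RPMI 1640 with 10% FBS, were infected with DENV-2-eGFP reporter virus (MOI 1) for 24 h with or without compound, using DMSO as solvent control. Cells were fixed in 4% paraformaldehyde and stained with Hoechst, then imaged by high-content analysis. eGFP intensity per cell number is given as % of solvent control. Values are means of 3 experiments.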

Series [3] concerns dengue virus type 2. Briefly: Antiviral activity against eGFP-fused Dengue virus 2 infected in human BE(2)-C cells assessed as viral infection level by measuring intensity of eGFP emission from infected cells at 3.13 uM incubated for 24 hrs relative to control. Type of series: functional. Summed up: as §1
Series [4] deals with Calcium/calmodulin-dependent protein kinase type II subunit alpha (Homo sapiens, UniProt Q9UQM7). Briefly: Inhibition of human CaMKIIalpha using calmodulin and syntide-2 incubated for 15 mins by ELISA.
Calcium/calmodulin-dependent protein kinase type II subunit alpha, sequence (Q9UQM7 whole entry): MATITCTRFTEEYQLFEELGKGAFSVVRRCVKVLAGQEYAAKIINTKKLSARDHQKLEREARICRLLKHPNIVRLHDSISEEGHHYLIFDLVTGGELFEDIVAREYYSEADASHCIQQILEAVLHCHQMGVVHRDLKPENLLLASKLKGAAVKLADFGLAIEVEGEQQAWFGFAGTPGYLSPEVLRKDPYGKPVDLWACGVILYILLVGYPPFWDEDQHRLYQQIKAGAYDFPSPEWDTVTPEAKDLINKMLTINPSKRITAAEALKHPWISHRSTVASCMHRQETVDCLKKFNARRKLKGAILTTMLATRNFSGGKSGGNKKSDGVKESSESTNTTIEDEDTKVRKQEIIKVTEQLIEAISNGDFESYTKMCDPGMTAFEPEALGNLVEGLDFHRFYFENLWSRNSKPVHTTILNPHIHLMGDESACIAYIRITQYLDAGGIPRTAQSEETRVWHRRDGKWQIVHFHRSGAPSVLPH

In the case of `COc1ccc(S(=O)(=O)N(CCCC(O)c2ccc(F)cc2)c2ccccc2)cc1` (configuration not stated), the viability at 6.25 µM in series [1] is 76.3%. The Activity in series [2] turned out to be 59.4%; in series [3], 48.5%. Moreover, the inhibition entry in series [4] was “Active”.

Consider `COc1ccc(S(=O)(=O)N(CCCC(=O)C2CCCCCC2)C2CCCCC2)cc1`, for which, in series [1], the viability at 6.25 µM is 97.5%. The figures for the Activity in series [2] and in series [3] were 85.7% and 65.7%, respectively.

Turning to `COc1ccc(S(=O)(=O)N(CCCC(=O)c2ccc(F)cc2)c2ccccc2)cc1`, the viability at 6.25 µM in series [1] is 56.1%. The Activity in series [2] is reported as 55.9%; in series [3], 39.3%.

Regarding `COc1ccc(S(=O)(=O)N(CCCC(=O)C2CCCC2)c2ccccc2)cc1`, the Activity was determined as 34.6% in series [2] and 25.1% in series [3].

As to `COc1ccc(S(=O)(=O)N(CCCC(=O)C2C3CC4CC(C3)CC2C4)c2ccccc2)cc1` (configuration not stated), in series [1], the viability at 6.25 µM was found to be 96.7%. The Activity in series [2] is recorded as 57.3%; in series [3], 51.1%.

Regarding `COc1ccc(S(=O)(=O)N(CCCC(=O)C2CCC2)c2ccccc2)cc1`, the viability at 6.25 µM in series [1] came out at 93.9%. Further, the Activity is listed as 42.8% in series [2] and 33% in series [3].

Turning to `COc1ccc(S(=O)(=O)N(C)CCCC(=O)c2ccc(F)cc2)cc1`, the viability at 6.25 µM in series [1] was determined as 106%. Moreover, the Activity in series [2] is reported as 100%; in series [3] it was 100.9%.

For `COc1ccc(S(=O)(=O)N(CCO)c2ccccc2CN(C)C/C=C/c2ccc(Cl)cc2)cc1`, in series [1], the viability at 6.25 µM came out at 84.3%. Besides, the figures for the Activity in series [2] and in series [3] were 30.5% and 14.5%, respectively.

`COc1ccc(S(=O)(=O)N(CCCC(=O)C2CCCCC2)c2ccccc2)cc1`: the viability at 6.25 µM in series [1] was 107%. The results for the Activity in series [2] and in series [3] were 68.9% and 63.3%, respectively.

For the compound `COc1ccc(S(=O)(=O)N(CCCC(=O)C2CCCCCC2)c2ccc3c(c2)CCCC3)cc1`, the viability at 6.25 µM in series [1] worked out at 104%. Further, the Activity in series [2] was 87.2%; in series [3], 21.5%.

Consider `COc1ccc(S(=O)(=O)N(CCCC(C)=O)c2ccccc2)cc1`, for which the viability at 6.25 µM in series [1] was 106%. For the same compound, the Activity in series [2] came to 92.8%; in series [3], 100.8%.

For `Cc1ccc(S(=O)(=O)N(CCCC(=O)C2CCCCCC2)c2ccccc2)cc1`, in series [1], the viability at 6.25 µM is 99.5%. For the same compound, the Activity is on record as 93.9% in series [2] and 76.9% in series [3].

As for `COc1ccc(S(=O)(=O)NCCCC(=O)c2ccc(F)cc2)cc1`, the viability at 6.25 µM in series [1] is 106%. Also, the Activity in series [2] is 110.1%; in series [3] it was 122.6%. Moreover, in series [4], the inhibition entry was “Active”.

As usually defined, the IC50 is the concentration needed to halve the response being measured. In the case of `CN([C@@H](Cc1ccc(OS(=O)(=O)c2cccc3cnccc23)cc1)C(=O)N1CCN(c2ccccc2)CC1)S(=O)(=O)c1cccc2cnccc12`, the viability at 6.25 µM in series [1] was 65.7%. Besides, the Activity in series [2] is 33.5%; in series [3], 22.3%. Besides, the IC50 in series [4] came out at 1.03 µM.

On to `COc1ccc(S(=O)(=O)N(CCCC(=O)C2CCCCCC2)c2ccc(C3CCCCC3)cc2)cc1`, for which the Activity came to 36.1% in series [2] and 13.8% in series [3].

Take `O=C(CCCN(c1ccccc1)S(=O)(=O)c1ccc(OC(F)(F)F)cc1)C1CCCC1`: in series [1], the viability at 6.25 µM was 92.4%. Also, the Activity in series [2] is reported as 102.6%; in series [3], 118.2%.

On to `O=C(CCCN(c1ccccc1)S(=O)(=O)c1ccc(Oc2ccccc2)cc1)C1CCCCCC1`, for which the viability at 6.25 µM in series [1] was 95.5%. Besides, the Activity in series [2] is 74.7%; in series [3], 73.4%.
